This is an account of results in ChEMBL document CHEMBL1124792, “Synthesis and structure-activity relationships of 5-substituted 6,8-difluoroquinolones, including sparfloxacin, a new quinolone antibacterial agent with improved potency” (1990).

Holding throughout (format): functional
One experiment concerns Moraxella bovis. Put plainly: In vitro antibacterial activity against glucose nonfermenter Moraxella bovis P-7101. The essentials: (§1)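 Two-fold agar dilution MIC on Mueller-Hinton agar (pH 7.4), following the Japan Society of Chemotherapy MIC Committee method. Inoculum was about 10⁶ CFU, and growth was read after 20 h at 37 °C. MIC is reported in µg/mL.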
The test system of experiment [1] is Pseudomonas aeruginosa. Nature of the experiment: In vitro antibacterial activity against Pseudomonas aeruginosa IFO 3445. The essentials: as §1
Another experiment has as its system Streptococcus pyogenes. Nature of the experiment: In vitro antibacterial activity against Streptococcus pyogenes A65. The essentials: as §1
The species named for experiment [2] is Mus musculus. Nature of the experiment: Oral efficacy against Pseudomonas aeruginosa 12 on Systemic Infections in Mice. The essentials: (§2)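 Groups of at least 10 male Std-ddY mice (20 ± 2 g) were infected ip, with S. pyogenes A65 at 3×10^7 cells or P. aeruginosa 12 at 4×10^3 cells. Compounds were suspended in 0.2% sodium carboxymethylcellulose and given orally at 0 and 6 h postinfection. The result is reported as ED50 in mg/kg.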

The test system of experiment [3] is Escherichia coli. Nature of the experiment: In vitro antibacterial activity against Escherichia coli P-5101. The essentials:
as §1

The test system of experiment [4] is Staphylococcus aureus. Put plainly: In vitro antibacterial activity against Staphylococcus aureus 50774. The procedure, abridged: as §1
A further experiment has as its system Enterobacter cloacae. Put plainly: In vitro antibacterial activity against Enterobacter cloacae 963.
The next experiment relates to Klebsiella pneumoniae. Put plainly: In vitro antibacterial activity against Klebsiella pneumoniae 13. The procedure, abridged: as §1
In another experiment the test system is Enterococcus faecalis. Put plainly: In vitro antibacterial activity against Streptococcus faecalis 2473. The procedure, abridged:
as §1

Experiment [5] is filed under the species Mus musculus. Put plainly: Oral efficacy against Streptococcus pyogenes A65 on Systemic Infections in Mice. The essentials:
as §2

Experiment [6] has as its system Serratia marcescens. Put plainly: In vitro antibacterial activity against Serratia marcescens S-9. The procedure, abridged:
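MIC (µg/mL) by 2-fold agar dilution on Mueller-Hinton agar (pH 7.4), following the Japan Society of Chemotherapy MIC Committee method. Inoculum of about 10⁶ CFU. Growth was read after 20 h at 37 °C.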

For experiment [7], the system named is Pseudomonas aeruginosa. Nature of the experiment: In vitro antibacterial activity against Pseudomonas aeruginosa 12. The essentials: as §1
In experiment [8] the test system is Staphylococcus epidermidis. Nature of the experiment: In vitro antibacterial activity against Streptococcus epidermis 8. The procedure, abridged: as §1
The test system of experiment [9] is Staphylococcus aureus. Put plainly: In vitro antibacterial activity against Staphylococcus aureus 209P JC-1. The essentials: as §1
The test system of experiment [10] is Serratia marcescens. Put plainly: In vitro antibacterial activity against Serratia marcescence S-9. The procedure, abridged:
as §1

The subject of experiment [11] is Escherichia coli. Put plainly: In vitro antibacterial activity against Escherichia coli NIHJ JC-2. The essentials:
as §1

The structures appear in SMILES notation. Converted amounts (≈) assume the structure as drawn.

As usually defined, the MIC is the lowest concentration that inhibits growth of the organism. By ED50 is commonly meant the midpoint of the dose-response relation. High values mean weaker potency, low ones greater potency.

`O=C(O)c1cn(C2CC2)c2c(F)c(N3CCNCC3)c(F)cc2c1=O`: the MIC turned out to be 0.39 µg/mL (≈ 1.12 µM) against Moraxella bovis; 0.2 µg/mL (≈ 0.573 µM) against Pseudomonas aeruginosa [1]; 0.2 µg/mL (≈ 0.573 µM) against Streptococcus pyogenes; 0.0031 µg/mL (≈ 0.00887 µM) against Escherichia coli [3]; 0.05 µg/mL (≈ 0.143 µM) in the experiment on Staphylococcus aureus [4]; 0.025 µg/mL (≈ 0.0716 µM) in the experiment on Enterobacter cloacae. In addition, the minimal inhibitory concentration (MIC) against Klebsiella pneumoniae stood at 0.0125 µg/mL (≈ 0.0358 µM); in the experiment on Enterococcus faecalis, 0.78 µg/mL (≈ 2.23 µM); in the experiment on Serratia marcescens [6] it was 0.025 µg/mL (≈ 0.0716 µM); against Pseudomonas aeruginosa [7], 0.05 µg/mL (≈ 0.143 µM); in experiment [8] it was 0.025 µg/mL (≈ 0.0716 µM). Also, the ED50 was found to be 1.22 mg/kg in the experiment listed under Mus musculus [2] and 20.5 mg/kg in the experiment filed under Mus musculus [5].

For the molecule `CC1CN(c2c(F)c(N)c3c(=O)c(C(=O)O)cn(C4CC4)c3c2F)CCN1` (stereo not drawn), the MIC worked out at 0.39 µg/mL (≈ 1.03 µM) in the experiment with Moraxella bovis; 0.2 µg/mL (≈ 0.529 µM) in the experiment with Pseudomonas aeruginosa [1]; 0.39 µg/mL (≈ 1.03 µM) in the experiment with Streptococcus pyogenes; 0.0063 µg/mL (≈ 0.0166 µM) against Escherichia coli [3]; 0.025 µg/mL (≈ 0.0661 µM) with Staphylococcus aureus [4]; 0.025 µg/mL (≈ 0.0661 µM) in the experiment on Staphylococcus aureus [9]. For the same molecule, the MIC against Enterobacter cloacae stood at 0.025 µg/mL (≈ 0.0661 µM); in the experiment on Klebsiella pneumoniae it was 0.0125 µg/mL (≈ 0.033 µM); in the experiment on Enterococcus faecalis it was 0.39 µg/mL (≈ 1.03 µM); with Serratia marcescens [10], 0.05 µg/mL (≈ 0.132 µM); in the experiment with Pseudomonas aeruginosa [7] it was 0.2 µg/mL (≈ 0.529 µM); in experiment [8], 0.025 µg/mL (≈ 0.0661 µM). The molecule also gave a minimum inhibitory concentration (MIC) against Escherichia coli [11] of 0.006 µg/mL (≈ 0.0159 µM). Besides, the figures for the ED50 in the experiment filed under Mus musculus [2] and in the experiment filed under Mus musculus [5] were 1.11 mg/kg and 6.54 mg/kg, respectively.

As for `Nc1c(F)c(N2CCNCC2)c(F)c2c1c(=O)c(C(=O)O)cn2C1CC1`, the MIC was 0.39 µg/mL (≈ 1.07 µM) against Moraxella bovis; 0.39 µg/mL (≈ 1.07 µM) in the experiment with Pseudomonas aeruginosa [1]; 0.2 µg/mL (≈ 0.549 µM) in the experiment on Streptococcus pyogenes; 0.0063 µg/mL (≈ 0.0173 µM) in the experiment with Escherichia coli [3]; 0.05 µg/mL (≈ 0.137 µM) against Staphylococcus aureus [4]; 0.05 µg/mL (≈ 0.137 µM) against Staphylococcus aureus [9]. Besides, the MIC came out at 0.0125 µg/mL (≈ 0.0343 µM) with Enterobacter cloacae; 0.025 µg/mL (≈ 0.0686 µM) with Klebsiella pneumoniae; 0.39 µg/mL (≈ 1.07 µM) against Enterococcus faecalis; 0.05 µg/mL (≈ 0.137 µM) in the experiment with Serratia marcescens [6]; 0.1 µg/mL (≈ 0.274 µM) in the experiment on Pseudomonas aeruginosa [7]; 0.05 µg/mL (≈ 0.137 µM) in experiment [8]. The molecule also came in with an MIC in the experiment with Escherichia coli [11] of 0.0063 µg/mL (≈ 0.0173 µM). In addition, the results for the 50% effective dose (ED50) in the experiment listed under Mus musculus [2] and in the experiment listed under Mus musculus [5] were 1.56 mg/kg and 170 mg/kg, respectively.

As to `CC1CN(c2c(F)c(O)c3c(=O)c(C(=O)O)cn(C4CC4)c3c2F)CCN1` (stereo not drawn), the MIC against Moraxella bovis worked out at 1.56 µg/mL (≈ 4.11 µM); in the experiment on Pseudomonas aeruginosa [1], 0.78 µg/mL (≈ 2.06 µM); against Streptococcus pyogenes, 0.78 µg/mL (≈ 2.06 µM); in the experiment with Escherichia coli [3], 0.025 µg/mL (≈ 0.0659 µM); with Staphylococcus aureus [4] it was 0.2 µg/mL (≈ 0.527 µM); in the experiment on Staphylococcus aureus [9], 0.2 µg/mL (≈ 0.527 µM). The MIC in the experiment on Enterobacter cloacae amounted to 0.05 µg/mL (≈ 0.132 µM); in the experiment with Klebsiella pneumoniae, 0.1 µg/mL (≈ 0.264 µM); with Enterococcus faecalis, 1.56 µg/mL (≈ 4.11 µM); against Serratia marcescens [10] it was 0.1 µg/mL (≈ 0.264 µM); against Pseudomonas aeruginosa [7] it was 0.78 µg/mL (≈ 2.06 µM); in [8] it was 0.1 µg/mL (≈ 0.264 µM). For the same molecule, the MIC against Escherichia coli [11] came to 0.025 µg/mL (≈ 0.0659 µM). Also, the 50% effective dose (ED50) amounted to 5.97 mg/kg in the experiment listed under Mus musculus [2] and 12.5 mg/kg in the experiment listed under Mus musculus [5].

As to `Nc1c(F)c(N2CCNC(CF)C2)c(F)c2c1c(=O)c(C(=O)O)cn2C1CC1` (stereo not drawn), the MIC amounted to 0.39 µg/mL (≈ 0.984 µM) against Moraxella bovis; 0.39 µg/mL (≈ 0.984 µM) against Pseudomonas aeruginosa [1]; 0.2 µg/mL (≈ 0.505 µM) against Streptococcus pyogenes; 0.0063 µg/mL (≈ 0.0159 µM) in the experiment on Escherichia coli [3]; 0.0125 µg/mL (≈ 0.0315 µM) against Staphylococcus aureus [4]; 0.025 µg/mL (≈ 0.0631 µM) in the experiment on Staphylococcus aureus [9]. Also, the MIC in the experiment on Enterobacter cloacae was 0.025 µg/mL (≈ 0.0631 µM); against Klebsiella pneumoniae, 0.025 µg/mL (≈ 0.0631 µM); in the experiment on Enterococcus faecalis, 0.39 µg/mL (≈ 0.984 µM); against Serratia marcescens [10] it was 0.1 µg/mL (≈ 0.252 µM); against Pseudomonas aeruginosa [7], 0.2 µg/mL (≈ 0.505 µM); in [8] it was 0.0125 µg/mL (≈ 0.0315 µM). Also, 0.0063 µg/mL (≈ 0.0159 µM) was the least that counted as inhibitory in the experiment with Escherichia coli [11] (MIC). Also, the ED50 came out at 7.02 mg/kg in the experiment filed under Mus musculus [2] and 17.4 mg/kg in the experiment listed under Mus musculus [5].

Regarding `C[C@H]1CN(c2c(F)c(N)c3c(=O)c(C(=O)O)cn(C4CC4)c3c2F)CCN1`, the MIC amounted to 0.2 µg/mL (≈ 0.529 µM) against Moraxella bovis; 0.2 µg/mL (≈ 0.529 µM) against Pseudomonas aeruginosa [1]; 0.2 µg/mL (≈ 0.529 µM) against Streptococcus pyogenes; 0.0063 µg/mL (≈ 0.0166 µM) in the experiment on Escherichia coli [3]; 0.025 µg/mL (≈ 0.0661 µM) with Staphylococcus aureus [4]; 0.025 µg/mL (≈ 0.0661 µM) with Staphylococcus aureus [9]. Besides, the MIC was determined as 0.0125 µg/mL (≈ 0.033 µM) against Enterobacter cloacae; 0.0125 µg/mL (≈ 0.033 µM) in the experiment with Klebsiella pneumoniae; 0.39 µg/mL (≈ 1.03 µM) in the experiment on Enterococcus faecalis; 0.05 µg/mL (≈ 0.132 µM) in the experiment with Serratia marcescens [6]; 0.1 µg/mL (≈ 0.264 µM) with Pseudomonas aeruginosa [7]; 0.025 µg/mL (≈ 0.0661 µM) in experiment [8]. In the experiment with Escherichia coli [11], this molecule returned an MIC of 0.0063 µg/mL (≈ 0.0166 µM). The ED50 came out at 0.84 mg/kg in the experiment filed under Mus musculus [2] and 5.06 mg/kg in the experiment filed under Mus musculus [5].

As for `O=C(O)c1cn(C2CC2)c2c(F)c(N3CCNCC3)c(F)c(F)c2c1=O`, the MIC in the experiment on Moraxella bovis was 3.13 µg/mL (≈ 8.52 µM); in the experiment with Pseudomonas aeruginosa [1] it was 0.78 µg/mL (≈ 2.12 µM); in the experiment with Streptococcus pyogenes it was 3.13 µg/mL (≈ 8.52 µM); against Escherichia coli [3], 0.0125 µg/mL (≈ 0.034 µM); with Staphylococcus aureus [4], 0.39 µg/mL (≈ 1.06 µM); in the experiment on Staphylococcus aureus [9], 0.2 µg/mL (≈ 0.544 µM). In addition, the MIC in the experiment with Enterobacter cloacae was found to be 0.025 µg/mL (≈ 0.0681 µM); against Klebsiella pneumoniae, 0.05 µg/mL (≈ 0.136 µM); in the experiment with Enterococcus faecalis, 3.13 µg/mL (≈ 8.52 µM); against Serratia marcescens [6] it was 0.1 µg/mL (≈ 0.272 µM); with Pseudomonas aeruginosa [7], 0.39 µg/mL (≈ 1.06 µM); in [8], 0.2 µg/mL (≈ 0.544 µM). Also, the minimum inhibitory concentration (MIC) against Escherichia coli [11] came out at 0.0125 µg/mL (≈ 0.034 µM). For the same molecule, the ED50 in the experiment filed under Mus musculus [2] was 3.87 mg/kg; in the experiment listed under Mus musculus [5] it was 25 mg/kg.
